OX1R antag-1 = antagonists of human orexin 1 receptor; AID 434989; 330,000 tested, 0.43% active; inhibition, % at 5 µM; CHO/OX1R cells, Fluo-8 calcium fluorescence, orexin A; O43613;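 active = inhibition above its plate's threshold, mean inhibition of all tested compounds on the plate plus 3 SD, cut at about 37% in these data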;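 also: 0% = orexin A challenge wells and 100% = SB-334867-A antagonist wells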
Target sequence (O43613 whole entry, looked up): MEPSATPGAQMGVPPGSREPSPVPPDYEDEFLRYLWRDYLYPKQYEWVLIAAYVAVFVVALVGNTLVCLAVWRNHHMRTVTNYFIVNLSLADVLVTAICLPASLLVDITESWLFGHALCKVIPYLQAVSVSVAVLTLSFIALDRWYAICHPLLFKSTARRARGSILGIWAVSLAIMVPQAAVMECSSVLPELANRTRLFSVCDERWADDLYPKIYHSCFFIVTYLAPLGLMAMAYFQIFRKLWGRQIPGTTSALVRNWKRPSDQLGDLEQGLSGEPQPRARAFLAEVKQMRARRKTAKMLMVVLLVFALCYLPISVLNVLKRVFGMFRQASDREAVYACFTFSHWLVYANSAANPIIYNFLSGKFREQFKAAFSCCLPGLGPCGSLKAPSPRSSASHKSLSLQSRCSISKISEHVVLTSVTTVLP
GPR7 antag = antagonists of human GPR7 (neuropeptides B/W receptor 1) | GPR7-expressing cells, fluorescence antagonist assay | inhibition, % at 4.4 µM | 290,000 tested, 1.1% active | AID 1861; in the data active = inhibition above about 16%, passing the limit was not always enough;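 also: cells stimulated with the agonist NPW; 0% = agonist with vehicle and 100% = vehicle without agonist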
EP2 modulator = modulates human prostaglandin E2 receptor EP2 signaling | EP2-expressing cells, cAMP HTRF FRET, PGE2 co-stimulation | induction, % at 25 µM | 260,000 tested, 0.83% active;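 active = compounds whose cAMP rise, as percent of the full-agonist control response, exceeds 60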;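 also: rat C6 glioma line stably carrying human EP2 under a CMV promoter; the protocol text gives 20 µM as final concentration; 100% = response of wells given 1 µM PGE2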
CHO parental Ca = counter-screen for OX1R antagonists: effect in parental CHO cells; 330,000 tested, 0.63% active; AID 463079; parental CHO-K1, ATP-induced calcium, Fluo-8 fluorescence; inhibition, % at 5.6 µM;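 active = inhibition above that plate's mean sample inhibition plus 3 SD, cut at about 26% in these data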;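 also: 0% = ATP-challenged DMSO wells and 100% = DMSO wells without ATP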
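Assay system – parental CHO cells · Reagent – ATP stimulus · Detection – intracellular calcium via Fluo-8 no-wash fluorescent dye · Evaluation – percent inhibition of ATP-evoked calcium rise, normalized to controls · Controls – ATP wells versus no-ATP DMSO wells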
OX1R antag-2 = antagonists of human orexin 1 receptor (OX1R); OX1R-expressing cells, FRET antagonist read-out; 330,000 tested, 1.8% active; O43613; inhibition, % at 6.6 µM; in the data active = inhibition mostly above about 38%, no sharp cut-off; inactive = mostly below about 40%;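 also: 0% = agonist challenge alone and 100% = reference antagonist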
PGE2 EP2 inh = blocks the human prostaglandin E2 receptor EP2; C6 glioma cells expressing human EP2, cAMP TR-FRET; cells stimulated with saturating PGE2; 260,000 tested, 0.52% active; P43116; inhibition, % at 25 µM;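 active = percent inhibition above 40 after rounding to a whole number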;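 also: rat C6 glioma host cells with rolipram phosphodiesterase inhibitor present; the protocol text gives 20 µM as final concentration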
Numbers without * were called inactive; · = no result given. Most compounds without a hit are left out; they make up all but 3.7% or so of the library.

SMILES	OX1R antag-1	GPR7 antag	EP2 modulator	CHO parental Ca	OX1R antag-2	PGE2 EP2 inh
COc1ccccc1NC(=O)C(NC(=O)OC(C)(C)C)C(C)OCc1ccccc1 (centres undefined)	-55.2	-14.7	62.8*	-22.2	-0.2	3.6
CN(C)C(/C=C/Nc1cccc([N+](=O)[O-])c1)=C(C#N)C#N	5.4	-11.1	-22.4	-5.9	50.5*	7.5
O=C1NC(c2ccccc2)C(C(=O)c2cccs2)C(O)(C(F)(F)F)N1 (centres undefined)	-2.0	-11.7	35.5	-6.4	13.7	2.2
CCOC(=O)C1(C)/C(=N/Nc2ccc(Cl)cc2)C(=O)C(=O)N1c1ccccc1 (centres undefined)	-24.6	12.2	61.2*	-0.4	25.7	3.0
CCCCN1C(=O)/C(=C2/Sc3ccc(OC)cc3N2CC)SC1=S	-17.7	11.0	·	-12.6	7.3	·
CC(=O)c1c(C)[nH]c(C(=O)OCCCCN2C(=O)c3ccccc3C2=O)c1C	62.5*	10.1	-25.3	74.7*	45.0*	31.6
COc1ccccc1CN(Cc1cc2cccc(C)c2[nH]c1=O)C(c1nnnn1C(C)(C)C)C(C)C (centres undefined)	·	·	87.6*	·	·	12.1
CC(C)N=C(Nc1ccccc1)c1cccnc1	-5.3	-2.4	-8.4	-6.0	7.2	2.5
CCCCc1nn(-c2cc(Cl)ccc2OC)c2c1C(=O)CCC2	-34.6	-8.6	22.4	-0.8	21.9	13.1
Cc1cc(NC(=O)c2ccc([N+](=O)[O-])o2)ccc1NC(=O)c1ccco1	·	-7.5	-93.0	·	·	63.7*
O=C(Cc1ccccc1)NCC(=O)N/N=C/c1ccc([N+](=O)[O-])s1	-17.0	-7.8	·	-1.3	52.1*	·
C[N+](C)(C)[C@@H](C1=CCCC1=O)c1ccccc1	·	·	17.8	·	·	52.2*
O=C1/C(=C\c2ccncc2)CCc2ccccc21	-14.0	·	·	-2.7	21.9	·
CN(C)C(=O)N1CCCC(C(=O)NCc2ccccc2Cl)C1 (centres undefined)	-17.1	-8.4	·	-8.5	11.6	4.8
CC(/C=N/NC(=O)Cn1nnc(N)n1)=C\c1ccc(C(C)C)cc1	-20.5	-36.0	89.2*	-6.6	11.0	2.5
CCNS(=O)(=O)c1ccc(NC(=O)Nc2cc(C)ccc2OC)cc1	0.7	1.9	-34.1	-2.3	5.3	7.4
Cc1cccc(Nc2nc(-c3c(C)nc4ccccn34)cs2)c1	69.5*	23.2	17.8	43.1*	32.3	9.0
CC1Cc2ccccc2N1C(=O)c1cc2nc(-c3ccco3)cc(C(F)(F)F)n2n1 (centres undefined)	·	·	72.0*	·	·	9.4
N#Cc1nc(-c2ccccc2Cl)oc1N1CCCCC1	-35.5	-2.0	63.1*	2.6	17.6	9.4
Cc1cc(C)cc(NC(=O)CCn2c(=O)c3cccn3c3ccccc32)c1	12.8	-1.4	·	-11.9	41.3*	·
Cn1c(NCCc2ccccc2)cc(=O)n(C)c1=O	-1.5	-15.6	1.3	-5.8	4.3	14.3
COc1ccc(N=Nc2c(C)[nH][nH]c2=O)cc1	-12.2	-6.3	13.1	-7.4	57.1*	5.2
CCCC(=O)N(Cc1cc2cccc(C)c2[nH]c1=O)c1ccccc1OC	-3.3	20.7*	33.7	-16.1	14.6	0.5
CC(C)Oc1c(N2CCOCC2)c(=O)c1=O	7.5	-14.0	12.8	-5.6	2.5	6.3
S=c1sc2c(Cl)ncnc2n1-c1ccccc1	·	74.5*	-14.1	·	·	12.8
SMILES	OX1R antag-1	GPR7 antag	EP2 modulator	CHO parental Ca	OX1R antag-2	PGE2 EP2 inh
CCN(CC)c1ccc(/C=N/NC(=O)c2ccc([N+](=O)[O-])cc2)cc1	-3.4	8.5	-0.7	-7.7	17.3	5.4
CCOC(=O)c1sc(NC(=O)c2ccc(C)o2)nc1C	18.5	-9.8	8.6	-20.0	54.3*	4.8
O=C(O)c1cc2c(cc1S(=O)(=O)O)[C@@H]1[C@@H]([C@H]3[C@H]2[C@]2(Cl)C(Cl)=C(Cl)[C@@]3(Cl)C2(Cl)Cl)[C@]2(Cl)C(Cl)=C(Cl)[C@@]1(Cl)C2(Cl)Cl	·	·	73.3*	·	·	44.8*
CC(OC(=O)Cn1cc(C(F)(F)F)ccc1=O)C(=O)N(C)c1ccccc1 (centres undefined)	-22.3	·	·	-5.7	9.9	·
O=C(CCl)Nc1ccccc1Sc1ccccc1	-17.4	3.5	63.8*	-24.2	24.4	15.0
COC(=O)c1ccccc1NC(=O)COc1ccc(S(=O)(=O)N2CCCC2)cc1	·	·	-10.4	·	·	7.8
CC(=O)N1c2ccc(S(=O)(=O)N3CCC(C(=O)N4CCN(c5cc(Cl)ccc5C)CC4)CC3)cc2CC1C (centres undefined)	37.6	-13.2	·	43.0*	10.3	·
O=C1c2ccccc2-c2onc3ccc(N4CCCC4)c1c23	·	-5.3	27.0	·	·	5.0
CCOc1ccccc1N(CC(=O)NCCSc1ccccn1)S(=O)(=O)c1ccc(C)cc1	-13.4	-1.6	·	-31.6	41.8*	·

Compound activity as filed in PubChem.
